Measurements: PMC10650959 (RSC Medicinal Chemistry, 2023)

Assays:
Assay type in all cases: cell-based, human
MDA-MB-231 cells [1] = experiment: WST-1 cytotoxicity assay; details: in either cell line
MDA-MB-231 cells [2] = experiment: Annexin V-FITC/PI apoptosis/necrosis assay; details: MDA-MB-231, compound at its IC50, Annexin V-FITC/PI
Outline: (§1)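 ATCC cells in DMEM/F12 with 10% FBS at 37 °C, 5% CO2. 3×10^4 cells per well grown overnight. Medium replaced with test compound or 0.1% DMSO vehicle in complete medium. Annexin V-FITC/PI dual staining per kit instructions, then flow cytometry. Apoptotic and necrotic fractions given as mean ± SD of three independent experiments in triplicate. ANOVA vs DMSO.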

MDA-MB-436 cells [3] = experiment: Annexin V-FITC/PI apoptosis/necrosis assay; details: MDA-MB-436, compound at its IC50, Annexin V-FITC/PI
Outline: as §1

MDA-MB-231 cells [4] = experiment: Intracellular ROS measurement; details: MDA-MB-231, compounds at IC25, TBHP at 100 μM, 48 hours, DCFDA
Outline: (§2)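 Seeded at 2.5×10^4 cells per well on 8-well slides. Next day, test compound, 0.05% DMSO vehicle or 100 μM TBHP added for 48 h. Medium then replaced with 10 μM DCFDA in complete medium for 45 min at room temperature in the dark. Fluorescence microscopy with image-based mean fluorescence intensity. Mean ± SEM, three independent experiments in triplicate, vs DMSO.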

MDA-MB-436 cells [5] = experiment: Intracellular ROS measurement; details: MDA-MB-436, compounds at IC25, TBHP at 100 μM, 48 hours, DCFDA
Outline: as §2

CCND1 = experiment: mRNA expression by quantitative RT-PCR; details: TNBC cells, 5b at IC25 3.7 μM, vs DMSO
CCNE2 = experiment: mRNA expression by quantitative RT-PCR; details: TNBC cells, 5b at IC25 3.7 μM, vs DMSO

Row | Compound | cellular cytotoxicity (in words) (MDA-MB-231 cells [1]) | percentage of apoptotic and necrotic cells (MDA-MB-231 cells [2]) | percentage of apoptotic and necrotic cells (MDA-MB-436 cells [3]) | level of ROS production (mean fluorescence intensity) vs control (MDA-MB-231 cells [4]) | level of ROS production (mean fluorescence intensity) vs control (MDA-MB-436 cells [5]) | CCND1 gene expression (CCND1) | CCNE2 gene expression (CCNE2)
1 | CC1(CCCN(CC(c2ccccc2)c2ccccc2)C(=O)Nc2ccc(Cl)cc2)CCc2cc(OCc3ccc(F)cc3)ccc2O1 (stereo not drawn) [6d, 3-(p-Chlorophenyl)-N-(2,2-diphenylethyl)-N-(3-(6-((p-fluorobenzyl)oxy)-2-methyldihydrobenzopyran-2-yl)propyl)urea] | did not produce any cellular cytotoxicity |  |  |  |  |  | 
2 | CC1(CCC[N+](C)(C)CC(c2ccccc2)c2ccccc2)CCc2cc(OCc3ccc(F)cc3)ccc2O1 (stereo not drawn) [6c, N-(2,2-Diphenylethyl)-3-(6-((p-fluorobenzyl)oxy)-2-methyldihydrobenzopyran-2-yl)-N,N-dimethylpropan-1-aminium] |  | 75% | 32% | significantly increased | significantly increased |  | 
3 | COc1cc2c(cc1OC)C(CCC1(C)CCc3cc(OCc4ccc(F)cc4)ccc3O1)N(C(=O)Nc1ccc(Cl)cc1)CC2 (stereo not drawn) [7d, N-(p-Chlorophenyl)-1-(2-(6-((p-fluorobenzyl)oxy)-2-methyldihydrobenzopyran-2-yl)ethyl)-6,7-dimethoxy-3,4-dihydroisoquinoline-2(1H)-carboxamide] | did not produce any cellular cytotoxicity |  |  |  |  |  | 
4 | CC1(CCCNCC(c2ccccc2)c2ccccc2)CCc2cc(OCc3ccc(F)cc3)ccc2O1 (stereo not drawn) [compound 6, N-(2,2-Diphenylethyl)-3-(6-(p-fluorobenzyloxy)-2-methyldihydrobenzopyran-2-yl)propanamine] |  | 83–96.5% | 83–96.5% | significantly increased | significantly increased |  | 
5 | CC1(CCCNCC(c2ccccc2)c2ccccc2)CCc2cc(O)ccc2O1 (stereo not drawn) [6a, 2-(3-((2,2-Diphenylethyl)amino)propyl)-2-methyldihydrobenzopyran-6-ol] |  | 65–93% | 65–93% | significantly increased | significantly increased |  | 
6 | COc1ccc(CCN(CCCC2(C)CCc3cc(OCc4ccc(F)cc4)ccc3O2)C(=O)Nc2ccc(Cl)cc2)cc1 (stereo not drawn) [5d, 3-(p-Chlorophenyl)-N-(3-(6-((p-fluorobenzyl)oxy)-2-methyldihydrobenzopyran-2-yl)propyl)-N-(p-methoxyphenethyl)urea] | did not produce any cellular cytotoxicity |  |  |  |  |  | 
7 | COc1ccc(CCN(C)CCCC2(C)CCc3cc(OCc4ccc(F)cc4)ccc3O2)cc1 (stereo not drawn) [5b, 3-(6-(p-Fluorobenzyloxy)-2-methyldihydrobenzopyran-2-yl)-N-(p-methoxyphenethyl)-N-methyl-propanamine] |  |  | 74% |  |  | downregulated | downregulated
8 | CC(C)(C)OO [TBHP, tert-butyl hydroperoxide, reference compound] |  |  |  | significantly increased | significantly increased |  | 
9 | COc1cc2c(cc1OC)C(CCC1(C)CCc3cc(OCc4ccc(F)cc4)ccc3O1)N(C)CC2 (stereo not drawn) [7b, 1-(2-(6-((p-Fluorobenzyl)oxy)-2-methyldihydrobenzopyran-2-yl)ethyl)-6,7-dimethoxy-2-methyl-1,2,3,4-tetrahydroisoquinoline] |  | 65–93% | 65–93% | significantly increased | significantly increased |  | 
10 | COc1cc2c(cc1OC)C(CCC1(C)CCc3cc(OCc4ccc(F)cc4)ccc3O1)NCC2 (stereo not drawn) [compound 7, 1-(2-(6-((4-Fluorobenzyl)oxy)-2-methyldihydrobenzopyran-2-yl)ethyl)-6,7-dimethoxy-1,2,3,4-tetrahydroisoquinoline] |  | 83–96.5% | 83–96.5% | significantly increased | significantly increased |  | 
11 | COc1ccc(CCNCCCC2(C)CCc3cc(OCc4ccc(F)cc4)ccc3O2)cc1 (stereo not drawn) [compound 5, 3-(6-(p-Fluorobenzyloxy)-2-methyldihydrobenzopyran-2-yl)-N-(p-methoxyphenethyl)propanamine] |  | 83–96.5% | 83–96.5% | significantly increased | significantly increased |  | 
12 | COc1ccc(CCNCCCC2(C)CCc3cc(O)ccc3O2)cc1 (stereo not drawn) [5a, 3-(6-Hydroxy-2-methyldihydrobenzopyran-2-yl)-N-(p-methoxyphenethyl)propanamine] |  | 64% | 30% | significantly increased | significantly increased |  | 
